Bioassay records from PubChem.
Hits are enriched below; roughly 2.3% of the tested compounds scored in any of these assays.
NR2E3 ag-1 = activates human photoreceptor nuclear receptor NR2E3; GST-NR2E3/biotin-RetCOR TR-FRET, 1536-well; inhibition of corepressor binding, % at 4.78 µM; 320,000 tested, 0.12% active; AID 2300;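 active = percent inhibition above the cutoff of mean plus 3 SD of all tested compounds, set per screening campaign, cut at about 20% in these data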;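 note: 0% = DMSO wells and 100% = biotin wells as full block of FRET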
Target sequence (Q9Y5X4 whole entry, looked up): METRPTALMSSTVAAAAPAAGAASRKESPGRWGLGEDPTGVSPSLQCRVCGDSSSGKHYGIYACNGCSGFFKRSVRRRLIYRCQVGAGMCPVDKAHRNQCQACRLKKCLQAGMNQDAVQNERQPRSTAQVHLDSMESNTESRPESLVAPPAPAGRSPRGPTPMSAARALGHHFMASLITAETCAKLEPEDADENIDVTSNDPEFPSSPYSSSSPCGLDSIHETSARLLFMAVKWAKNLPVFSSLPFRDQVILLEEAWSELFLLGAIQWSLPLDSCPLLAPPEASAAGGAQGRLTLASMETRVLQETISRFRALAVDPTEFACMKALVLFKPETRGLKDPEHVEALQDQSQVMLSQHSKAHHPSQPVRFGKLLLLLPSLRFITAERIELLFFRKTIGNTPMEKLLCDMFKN
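Test system – NR2E3–RetCOR corepressor complex · Quantity – NR2E3 fusion 1.35 nM · Buffer or medium – Tris pH 7.5 · Incubation – Compound–protein incubation for 5 h at 4 °C · Technique – TR-FRET, Eu(K)-anti-GST donor, streptavidin-D2 acceptor, ex 340, em 617/671 nm · Evaluation – percent inhibition of 671/617 nm emission ratio versus biotin and DMSO controls · Plate – 1536-well format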
GalR3 antagonist = human GalR3 antagonism; O60755; HEK293 GalR3-CNG cAMP membrane potential fluorescence; galR3 body fused to GalR1 C-terminus; inhibition, % at 3 µM; 360,000 tested, 0.44% active; AID 651719;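 active = inhibition above the screen-wide average plus 3 SD, cut at about 13% in these data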;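 note: forskolin and galanin both at EC90 stimulate the cells; cAMP rise reported by CNG channel membrane potential dye signal; 0% = forskolin plus galanin with DMSO and 100% = forskolin alone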
Target sequence (O60755 1-299 limits assumed): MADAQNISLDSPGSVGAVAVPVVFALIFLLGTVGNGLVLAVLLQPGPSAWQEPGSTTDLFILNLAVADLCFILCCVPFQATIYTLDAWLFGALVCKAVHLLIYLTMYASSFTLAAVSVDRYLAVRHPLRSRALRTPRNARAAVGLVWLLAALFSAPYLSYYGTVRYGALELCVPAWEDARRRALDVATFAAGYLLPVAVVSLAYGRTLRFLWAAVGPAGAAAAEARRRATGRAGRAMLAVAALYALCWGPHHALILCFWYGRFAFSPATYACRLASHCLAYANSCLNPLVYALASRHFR
NR2E3 ag-2 = human photoreceptor-specific nuclear receptor agonism; Q9Y5X4; CHO-S Gal4-NCOR/VP16-NR2E3 two-hybrid, luciferase; inhibition of corepressor binding, % at 3.98 µM; 360,000 tested, 0.35% active;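 active = inhibition above the mean of all tested compounds plus 3 SD, cut at about 70% in these data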;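 note: 0% = DMSO with NR2E3 transfected cells and 100% = cells lacking NR2E3 construct; higher means lower luciferase signal from less NR2E3 corepressor binding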
COUP-TFII inh = blocks human COUP-TFII nuclear receptor. HEK293T NGFI-A luciferase reporter, luminescence. inhibition, % at 8.6 µM. 370,000 tested, 0.7% active. AID 686940;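 active = inhibition above a per-plate cutoff, mean inhibition of test wells between control levels plus 3 SD, cut at about 38% in these data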;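 note: cells cotransfected with COUP-TFII expression vector driving the NGFI-A reporter; 0% = median of COUP-TF2 test wells and 100% = reporter-only cells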
CHT inh = inhibits the human high affinity choline transporter; AID 488975; Q9GZV3; B-score at 10 µM; CHT-expressing cells, membrane potential dye, choline response; hits give low values; 310,000 tested, 0.86% active;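 active = B-score over 3 SD under the library average, and starting fluorescence ratio not unusually high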;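 note: choline stimulus applied at its EC90 after an EC20 pre-addition; B-score computed on integrated fluorescence ratio after choline addition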
CHT PAM = allosteric activators of human choline transporter CHT. 310,000 tested, 0.49% active. B-score at 10 µM. AID 488977. CHT-expressing cells, membrane potential dye, choline EC20; hits give high values; LV-AA mutant CHT in HEK293 cells;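 active = initial fluorescence not abnormally high and integrated response B-score, plate-corrected, over 3 SD above library mean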
GalR3 antag conf = confirmation of human galanin receptor 3 antagonists. shares compounds with GalR3 antagonist. HEK293 GalR3 CNG cAMP biosensor, membrane potential fluorescence; galR3 fused to GalR1 carboxy tail; challenged with forskolin and galanin at EC90. inhibition, % at 3 µM. 1,600 tested, 59% active. AID 652245;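 active = inhibition above the primary screen's cutoff, the mean inhibition of all screened compounds plus 3 SD, cut at about 13% in these data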;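 note: 0% = forskolin plus galanin and 100% = forskolin alone with DMSO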
HEK-CNG parental = acts as nonspecific agonist in parental HEK-CNG cells; HEK293-CNG parental cells, cAMP membrane potential fluorescence; normalised: DMSO wells 0%, forskolin wells 100%; activation, % at 3 µM; 1,600 tested, 10% active; AID 652268; shares compounds with GalR3 antagonist; in the data active = activation above about 1.3%
Starred values were filed as active, the others as inactive; i = inactive; · = no result given.

SMILES | NR2E3 ag-1 | GalR3 antagonist | NR2E3 ag-2 | COUP-TFII inh | CHT inh | CHT PAM | GalR3 antag conf | HEK-CNG parental
COc1ccc(-c2c3c(=O)n(C)c(=O)n(C)c3cn2-c2cc(OC)ccc2OC)cc1 | 3 | 18* | 5 | -9 | i | i | 20* | 0
COC(=O)c1ccc(-c2ccc3c(c2)[C@]2(CCC[C@@H](O)[C@@H]2NC(=O)CCc2ccccc2)C(=O)N3Cc2ccccc2)cc1 | · | · | · | 10 | · | · | · | ·
COc1ccc([C@H]2CC(=O)C=C(c3ccccc3)C2)cc1OC | 2 | -8 | 39 | 16 | · | · | · | ·
O=C(/C=C/c1cccc([N+](=O)[O-])c1)Nn1c(-c2ccccc2F)nc2ccccc2c1=O | -2 | 61* | -14 | 16 | i | i | 65* | 0
N#Cc1cccc(NC(=O)O[C@@H]2CC[C@@]34CCCN3C(=O)CCC[C@H]4C2)c1 | · | · | · | -3 | · | · | · | ·
CCCc1ccc(Oc2cc(C)nc(N3CCOCC3)n2)cc1 | 2 | 15* | -15 | -3 | i | i | 9 | 0
CCSc1nnc(N2C(=O)C(O)=C(C(=O)c3ccco3)C2c2cccc(OC)c2)s1 (stereo not given) | 3 | 14* | -30 | 1 | i | i | 6 | 0
O=C(CSC1=NCCS1)N1CCN(c2ccc(Cl)cc2)CC1 | 3 | 45* | 3 | 36 | i | i | 46* | 0
O=C(NC(=S)NC(=O)c1ccccc1F)c1ccccc1F | 3 | 18* | 12 | -5 | i | i | 5 | 0
COc1ccc(C)cc1Nc1n[n+](-c2ccccc2)c(-c2cc(OC)c(OC)cc2Br)s1 | -2 | -7 | 2 | 12 | i | i | · | ·
COc1ccc(S(=O)(=O)NC(C)C(=O)Nc2ccc3c(c2)OCO3)cc1OC (stereo not given) | 7 | -4 | 0 | 5 | i | i | · | ·
CCCCN(Cc1cccs1)S(=O)(=O)c1ccc(-c2ccc(=O)[nH]n2)s1 | 1 | 22* | 0 | 2 | i | i | 24* | 0
Cc1ccccc1-c1cc(C(=O)O)nn1CC1CC(c2cccc([N+](=O)[O-])c2)=NO1 (stereo not given) | -2 | 18* | 4 | 6 | i | i | 3 | 0
NC(=O)c1ccc(=O)n(Cc2ccc(F)c(F)c2)c1 | 0 | -2 | -13 | 4 | i | i | · | ·
Nc1cc(=O)[nH]c(=O)n1-c1cccc(F)c1 | -2 | 27* | -19 | 11 | i | i | 6 | 0
COC(=O)[C@]12C[C@H](CC(=O)NCCc3ccccc3OC)C(=O)N(CCc3ccc(OC)c(OC)c3)C1=C[C@H](COCc1ccccc1)O[C@@H]2C | · | · | · | 19 | · | · | · | ·
CC1CC(C)CN(c2nc3c(c(=O)n(C)c(=O)n3C)n2CCSc2ncccn2)C1 (stereo not given) | 2 | · | -22 | 13 | i | i | · | ·
O=C(CSc1nc2ccccc2[nH]1)Nc1c(F)c(F)c(F)c(F)c1F | 6 | 16* | 4 | -5 | i | i | 7 | -1
CN(Cc1ccccc1)C(=O)OCc1cn(Cc2ccc(F)c(F)c2)nn1 | · | · | · | -9 | · | · | · | ·
C[C@H](NCCc1ccc(O)cc1)[C@H](O)c1ccc(O)cc1 | 3 | 39* | -17 | -57 | i | i | 62* | 1
O=C(CSc1nnc(Cc2cccs2)n1-c1ccc(Cl)cc1)Nc1ccc(OCc2ccccc2)cc1 | · | · | · | 0 | · | · | · | ·
O=C(COc1ccc(Br)cc1Cl)NC1CCCCC1 | 0 | -3 | -90 | -7 | i | i | · | ·
Cc1ccc(S(=O)(=O)NCC(=O)OCC(=O)c2ccc(Cl)s2)cc1 | -1 | -1 | -17 | 9 | i | i | · | ·
CC1(C)Cc2c(c(=S)nc(-c3ccccc3)n2CCOCCO)CO1 | -1 | -2 | 0 | -3 | i | i | · | ·
N#CCC[C@H]1CC[C@]2(CCCN(C(=O)c3ccno3)C2)O1 | · | · | · | -17 | · | · | · | ·
SMILES | NR2E3 ag-1 | GalR3 antagonist | NR2E3 ag-2 | COUP-TFII inh | CHT inh | CHT PAM | GalR3 antag conf | HEK-CNG parental
Cc1nc(N2N=C(c3ccc(Cl)cc3)CC2c2ccco2)sc1C(=O)N(C)C (stereo not given) | 4 | 21* | -78 | 2 | i | i | 7 | 1
CC(=O)Nc1cccc(C(=O)/C=C/c2ccc(/C=C/C(=O)c3cccc(NC(C)=O)c3)cc2)c1 | -1 | 0 | · | -4 | i | i | · | ·
O=Cc1cn(CC(=O)N2CCCCCC2)c2ccccc12 | 4 | 19* | -4 | -10 | i | i | 6 | 0
CC(C)c1cc(C(C)C)c(S(=O)(=O)N2CCCC(C(=O)NCc3cccs3)C2)c(C(C)C)c1 (stereo not given) | · | · | · | -6 | · | · | · | ·
CC(C)CC(c1nnnn1C(C)C)N1CCN(c2ccccc2)CC1 (stereo not given) | 2 | · | 4 | -13 | i | i | -5 | 6.9*
Cc1[nH]n(-c2cccc3ccccc23)c(=O)c1/C=N/NC(=O)c1cccc([N+](=O)[O-])c1 | -1 | 0 | -4 | 16 | i | i | · | ·
CNc1nc2c(c(=O)n(C)c(=O)n2C)n1CCCc1ccccc1 | 1 | -10 | -4 | 29 | i | i | · | ·
COc1ccc(OCCOC(=O)c2[nH]c(C)c(C(C)=O)c2C)cc1 | 9 | 16* | 19 | 19 | i | i | 10 | -1
Cc1cccc(NC2=C(Cl)C(=O)OC2OC(C)C)c1 (stereo not given) | 2 | 14* | -26 | 18 | i | i | 6 | 0
CC1CN(c2ccc(C(=O)c3ccccc3C(=O)O)cc2[N+](=O)[O-])CC(C)O1 (stereo not given) | -2 | 18* | 10 | 18 | i | i | -1 | 0
O=C(COC(=O)c1cccc(Br)c1)Nc1ccc2[nH]c(=O)[nH]c2c1 | 0 | 32* | -1 | 17 | i | i | 49* | 0
COC(=O)COc1ccc(S(=O)(=O)NCc2ccncc2)cc1 | 3 | 96* | -21 | 23 | i | i | 113* | -1
COCCCN=C1NN=C(c2cc(C)n(-c3ccccc3)c2C)CS1 | 1 | 3 | -6 | 3 | i | i | · | ·
O=C(O)COn1c(-c2ccc(Cl)cc2)nc2ccc(Cl)cc21 | -4 | 30* | -132 | -52 | i | i | 14* | 0
COC(=O)c1cc(C(=O)N2CCN(c3cccc(C)c3C)CC2)cc([N+](=O)[O-])c1 | 3 | -7 | -18 | 7 | i | i | · | ·
O=C(Nc1ccncc1)c1ccc2c(c1)C(=O)N(C1CCCCC1)C2=O | -1 | 46* | 11 | 21 | i | i | 57* | -1
Cc1ccccc1NC(=O)CSc1nc(N)c2c3c(sc2n1)CSC(C)(C)C3 | 1 | 21* | -27 | 14 | i | i | 39* | 0
